Measured values: ChEMBL document CHEMBL1151800, “Synthesis, biological evaluation and SAR study of novel pyrazole analogues as inhibitors of Mycobacterium tuberculosis” (2008)
Values after ≈ are worked out from the molar mass of the structure shown.

Tested on: Mycobacterium tuberculosis
Assay: Antimycobacterial activity against Mycobacterium tuberculosis H37Rv ATCC 27294 after 21 to 28 days by twofold agar dilution method
Assay type: functional
In short: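 Twofold agar dilution on Middlebrook 7H11 agar with 10% OADC enrichment, compounds at […]. Each well received 10 μL of H37Rv suspension at 1.5 x 10⁵ cfu/mL grown in 7H9 broth with 10% ADC, giving a final inoculum of 1.5 x 10³ per well. Incubated 21–28 days. MIC read as lowest concentration completely inhibiting visible growth.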

Compound	MIC
CC(C)c1[nH]n(-c2ccc(Cl)cc2)c(=O)c1C(=O)c1ccc(Cl)cc1	32 µg/mL (≈ 85.3 µM)
Cc1[nH]n(-c2ccc(Br)cc2)c(=O)c1C(=O)c1ccc(Cl)cc1	4 µg/mL (≈ 10.2 µM)
O=C(c1ccc(Cl)cc1)c1c(-c2ccccc2)[nH]n(-c2ccccc2)c1=O	32 µg/mL (≈ 85.4 µM)
O=C(c1ccc(Cl)cc1)c1c(C(F)(F)F)[nH]n(-c2ccc(Cl)cc2)c1=O	> 64 µg/mL
Cc1[nH]n(-c2ccc(C(C)C)cc2)c(=O)c1C(=O)c1ccc(Cl)cc1	16 µg/mL (≈ 45.1 µM)
CC(C)c1[nH]n(-c2ccccc2)c(=O)c1C(=O)c1ccc(Cl)cc1	64 µg/mL (≈ 188 µM)
Cc1ccc(-n2[nH]c(-c3ccccc3)c(C(=O)c3ccc(Cl)cc3)c2=O)cc1	32 µg/mL (≈ 82.3 µM)
Cc1[nH]n(-c2ccc(F)cc2)c(=O)c1C(=O)c1ccc(Cl)cc1	12.5 µg/mL (≈ 37.8 µM)
Cc1[nH]n(-c2ccc(Cl)cc2)c(=O)c1C(=O)c1ccc(Cl)cc1	6.25 µg/mL (≈ 18 µM)
O=C(c1ccc(Cl)cc1)c1c(C(F)(F)F)[nH]n(-c2ccccc2)c1=O	> 64 µg/mL
CC(C)c1ccc(-n2[nH]c(-c3ccccc3)c(C(=O)c3ccc(Cl)cc3)c2=O)cc1	32 µg/mL (≈ 76.8 µM)
O=C(c1ccc(Cl)cc1)c1c(-c2ccccc2)[nH]n(-c2ccc(Cl)cc2)c1=O	16 µg/mL (≈ 39.1 µM)
Cc1ccc(-n2nc(C)c(C(=O)c3ccc(Cl)cc3)c2O)cc1	16 µg/mL (≈ 49 µM)
Cc1c(C(=O)c2ccc(Cl)cc2)c(=O)n(-c2ccc(Cl)cc2)n1Cc1ccc(F)cc1	32 µg/mL (≈ 70.3 µM)
Cc1c(C(=O)c2ccc(Cl)cc2)c(=O)n(-c2ccc(Cl)cc2)n1Cc1ccccc1	16 µg/mL (≈ 36.6 µM)
Cc1c(C(=O)c2ccc(Cl)cc2)c(=O)n(-c2ccccc2)n1C	> 100 µg/mL
Cc1c(C(=O)c2ccc(Cl)cc2)c(=O)n(-c2ccccc2)n1Cc1ccc(F)cc1	32 µg/mL (≈ 76 µM)
Cc1c(C(=O)c2ccc(Cl)cc2)c(=O)n(-c2ccc(Cl)cc2)n1Cc1ccc([N+](=O)[O-])cc1	32 µg/mL (≈ 66.3 µM)
Cc1c(C(=O)c2ccc(Cl)cc2)c(=O)n(-c2ccccc2)n1Cc1ccc([N+](=O)[O-])cc1	> 32 µg/mL
Cc1nn(-c2ccccc2)c(O)c1C(=O)c1ccc(Cl)cc1	6.25 µg/mL (≈ 20 µM)
Cc1c(C(=O)c2ccc(Cl)cc2)c(=O)n(-c2ccccc2)n1Cc1ccccc1	> 64 µg/mL
